Assay results reported in ChEMBL document CHEMBL1124242, “Renin inhibitors. Dipeptide analogues of angiotensinogen utilizing a dihydroxyethylene transition-state mimic at the scissile bond to impart greater inhibitory potency” (J Med Chem, 1988).
One block for each compound: values may come before it. Where a SMILES comes first, the peptide text is derived from it. [ ]: non-standard residue; d: D form. The star is where a group is joined. 1Nal = N[C@@H](Cc1cccc2ccccc12)C(=O)O; Cha = N[C@@H](CC1CCCCC1)C(=O)O; Leu(ol) = CC(C)C[C@H](N)CO; Cbz = O=C(OCc1ccccc1)*; Boc = CC(C)(C)OC(=O)*

Legend:
Renin [1] = biological target: T1, Renin (Homo sapiens, UniProt P00797); experiment: (§1) In vitro inhibitory activity against renin at 10e-6 (M)
T1 sequence (P00797 whole entry): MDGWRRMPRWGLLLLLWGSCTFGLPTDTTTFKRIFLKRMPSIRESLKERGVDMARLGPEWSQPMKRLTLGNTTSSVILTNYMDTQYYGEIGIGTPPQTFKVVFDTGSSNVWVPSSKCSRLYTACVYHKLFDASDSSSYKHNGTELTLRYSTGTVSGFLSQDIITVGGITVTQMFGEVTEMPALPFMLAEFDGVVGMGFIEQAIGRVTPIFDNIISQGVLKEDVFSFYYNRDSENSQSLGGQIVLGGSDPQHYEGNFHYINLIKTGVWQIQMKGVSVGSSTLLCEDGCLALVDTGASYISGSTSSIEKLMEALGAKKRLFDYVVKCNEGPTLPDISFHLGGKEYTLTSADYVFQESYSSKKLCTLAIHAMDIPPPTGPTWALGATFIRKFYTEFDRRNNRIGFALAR

Renin (Homo sapiens) [2] = biological target: T2, Renin (Homo sapiens) (UniProt P00797); experiment: as §1
T2 sequence (whole entry): T1 sequence (P00797 whole entry)

Pepsin A (Homo sapiens) = Pepsin A (Homo sapiens) (UniProt P0DJD9); experiment: In vitro inhibitory activity against Human pepsin at 10e-5 M
Sequence of Pepsin A (Homo sapiens) (P0DJD9 63-388 limits assumed): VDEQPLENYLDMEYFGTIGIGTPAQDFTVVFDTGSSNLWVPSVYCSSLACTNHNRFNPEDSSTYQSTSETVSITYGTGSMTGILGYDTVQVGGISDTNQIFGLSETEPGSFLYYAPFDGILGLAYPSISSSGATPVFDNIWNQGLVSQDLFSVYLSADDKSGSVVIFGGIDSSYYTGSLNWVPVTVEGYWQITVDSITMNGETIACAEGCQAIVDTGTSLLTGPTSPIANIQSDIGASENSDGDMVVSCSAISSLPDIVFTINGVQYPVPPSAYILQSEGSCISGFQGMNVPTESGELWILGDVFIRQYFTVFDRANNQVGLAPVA
How it was run: (§2)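 Human gastricsin and pepsin isolated from gastric juice by IRC-50 ion exchange with pH elution. Hemoglobin substrate; gastricsin run at pH 3.1, pepsin at pH 2.0. After trichloroacetic acid precipitation, supernatant absorbance read at 280 nm. Results given as percent inhibition at 10^-5 M.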

Pepsin A (Sus scrofa) = Pepsin A (Sus scrofa) (UniProt P00791); experiment: In vitro Inhibitory activity against porcine Pepsin at 10e-5 (M)
Sequence of Pepsin A (Sus scrofa) (P00791 60-385 limits assumed): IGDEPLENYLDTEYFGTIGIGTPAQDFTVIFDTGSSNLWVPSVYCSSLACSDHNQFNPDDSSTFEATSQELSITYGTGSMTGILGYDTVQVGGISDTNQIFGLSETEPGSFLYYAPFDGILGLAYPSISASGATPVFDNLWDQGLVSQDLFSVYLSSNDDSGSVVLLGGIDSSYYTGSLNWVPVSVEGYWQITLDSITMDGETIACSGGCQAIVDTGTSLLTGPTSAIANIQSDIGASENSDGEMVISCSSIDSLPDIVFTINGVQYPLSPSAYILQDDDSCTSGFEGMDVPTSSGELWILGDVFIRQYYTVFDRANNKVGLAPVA
How it was run: (§3)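 Assayed against purified porcine pepsin or bovine cathepsin D by a method described previously. Results given as percent inhibition at 10^-5 M.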

[3] = biological target: T3, Gastricsin (Homo sapiens) (UniProt P20142); experiment: In vitro Inhibitory activity against human Gastricsin at 10e-5 (M); how it was run: as §2
T3 sequence (whole entry): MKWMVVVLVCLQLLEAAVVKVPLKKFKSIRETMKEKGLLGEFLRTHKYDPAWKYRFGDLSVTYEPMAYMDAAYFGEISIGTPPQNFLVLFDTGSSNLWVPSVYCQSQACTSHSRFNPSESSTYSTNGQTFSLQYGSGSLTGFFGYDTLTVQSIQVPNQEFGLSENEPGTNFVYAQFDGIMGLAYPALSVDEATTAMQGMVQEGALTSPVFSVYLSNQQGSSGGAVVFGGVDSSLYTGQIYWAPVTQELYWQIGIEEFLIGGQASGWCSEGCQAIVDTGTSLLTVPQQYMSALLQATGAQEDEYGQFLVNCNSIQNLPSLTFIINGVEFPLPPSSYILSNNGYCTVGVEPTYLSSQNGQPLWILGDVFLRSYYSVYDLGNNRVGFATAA

Cathepsin D (Bos taurus) = biological target: T4, Cathepsin D (Bos taurus) (UniProt P80209); experiment: In vitro Inhibitory activity against Bovine cathepsin D 10e-5 (M); conditions: concentration not given here; how it was run: as §3
T4 sequence (whole entry): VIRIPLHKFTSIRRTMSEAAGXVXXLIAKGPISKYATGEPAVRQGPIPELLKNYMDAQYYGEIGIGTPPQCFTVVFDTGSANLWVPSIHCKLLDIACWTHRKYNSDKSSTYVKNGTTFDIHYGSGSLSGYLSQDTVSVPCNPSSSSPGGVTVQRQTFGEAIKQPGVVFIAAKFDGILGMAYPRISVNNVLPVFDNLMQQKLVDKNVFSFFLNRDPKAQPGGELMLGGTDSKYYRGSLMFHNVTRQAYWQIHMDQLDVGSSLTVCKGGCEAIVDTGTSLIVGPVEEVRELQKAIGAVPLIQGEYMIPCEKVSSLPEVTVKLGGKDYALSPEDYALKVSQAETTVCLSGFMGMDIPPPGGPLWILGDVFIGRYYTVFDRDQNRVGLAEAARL

Renin (Homo sapiens) [4] = biological target: T2, Renin (Homo sapiens); experiment: In vitro Inhibitory activity against Renin at 10e-9 (M)
How it was run: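 Purified human renin, procedure as reported earlier. Results given as percent inhibition at 10^-9 M.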

Renin [5] = biological target: T1, Renin; experiment: In vitro inhibitory activity was tested against purified human renal renin
Renin [6] = biological target: T1, Renin; experiment: In vitro inhibitory activity against renin at 10e-8(M)
Renin (Homo sapiens) [7] = biological target: T2, Renin (Homo sapiens); experiment: In vitro inhibitory activity against renin at 10e-5 M
Renin [8] = biological target: T1, Renin; experiment: In vitro inhibitory activity against renin at 10e-5 (M)

IC50 (Renin [1]): 3600 nM | inhibition (Renin (Homo sapiens) [2]): 61%
SMILES: CC(C)C[C@@H](CO)NC(=O)[C@H](Cc1c[nH]cn1)NC(=O)[C@H](Cc1cccc2ccccc12)NC(=O)OCc1ccccc1 (Cbz-[1Nal]-His-[Leu(ol)])

inhibition (Pepsin A (Homo sapiens)): 25% | inhibition (Pepsin A (Sus scrofa)): 63% | inhibition [3]: 0% | inhibition (Cathepsin D (Bos taurus)): 81% | inhibition (Renin (Homo sapiens) [4]): 23% | IC50 (Renin [5]): 2.5 nM
SMILES: CC(C)C[C@H](NC(=O)OC(C)(C)C)C(=O)N[C@@H](CC(C)C)C(=O)N[C@@H](CC1CCCCC1)[C@@H](O)[C@@H](O)CC(C)C

IC50 (Renin [6]): 80 nM
SMILES: CC(C)C[C@@H](C=O)NC(=O)[C@H](Cc1c[nH]cn1)NC(=O)[C@H](Cc1cccc2ccccc12)NC(=O)OCc1ccccc1 (Cbz-[1Nal]-His-Leu-aldehyde)

inhibition (Renin (Homo sapiens) [7]): 93% | IC50 (Renin [8]): 450 nM
SMILES: C[C@H](NC(=O)[C@H](Cc1ccccc1)NC(=O)OC(C)(C)C)C(=O)N[C@H](C=O)CC1CCCCC1 (Boc-Phe-Ala-[Cha]-aldehyde)
